The source of these data is PubChem BioAssay AID624175 (Southern Research Specialized Biocontainment Screening …, 2012).

The source made the active and inactive calls.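 Rule for the calls: active = inhibition of 30% or more at any tested concentration; inactive = the rest.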

For the assay, the target named is Leucine aminopeptidase (Plasmodium falciparum (isolate 3D7)) (UniProt Q8IL11). As to the kind of experiment: P. falciparum leucine aminopeptidase M17 inhibition – biochemical, QFRET, H-Leu-NHMec substrate, set 3, selectivity assay for PFM18AAP inhibitor project, dose response (AID 624175). The following applies: recombinant PfM17LAP, H-Leu-NHMec fluorogenic cleavage. A digest of the protocol: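 test system = recombinant PfM17LAP enzyme | compound dosing = 10-point twofold dilution series, 100 down to 0.2 µM, 2% DMSO | timing = enzyme reaction of 90 min at room temperature | measured by = fluorescence of released NHMec, excitation 370 nm, emission 460 nm | evaluation = % inhibition and fitted IC50 | repeats = triplicate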
Chain of Leucine aminopeptidase (Plasmodium falciparum (isolate 3D7)) (Q8IL11 whole entry, looked up): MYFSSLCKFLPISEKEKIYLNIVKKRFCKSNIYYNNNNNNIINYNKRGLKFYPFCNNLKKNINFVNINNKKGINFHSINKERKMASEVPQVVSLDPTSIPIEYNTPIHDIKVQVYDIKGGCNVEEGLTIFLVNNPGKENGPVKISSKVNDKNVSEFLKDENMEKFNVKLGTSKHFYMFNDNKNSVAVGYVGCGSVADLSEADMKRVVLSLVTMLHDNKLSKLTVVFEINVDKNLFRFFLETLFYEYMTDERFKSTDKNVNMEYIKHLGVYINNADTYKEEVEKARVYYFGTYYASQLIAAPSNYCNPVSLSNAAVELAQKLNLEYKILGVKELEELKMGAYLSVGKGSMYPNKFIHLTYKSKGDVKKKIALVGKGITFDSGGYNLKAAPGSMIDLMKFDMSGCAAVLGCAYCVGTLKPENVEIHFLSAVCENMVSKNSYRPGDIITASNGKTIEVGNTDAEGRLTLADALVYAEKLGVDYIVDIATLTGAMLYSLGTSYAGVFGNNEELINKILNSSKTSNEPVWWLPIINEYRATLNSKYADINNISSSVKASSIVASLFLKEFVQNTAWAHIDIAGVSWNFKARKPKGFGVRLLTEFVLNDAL

As to `COc1ccc(C2CCN(c3ccnc4ccccc34)CC2)cc1OC`, the inhibition result (at 100 µM (top of the series)) was “inactive”. Still for that read-out and setting: with `COc1ccc(CCCNc2c3c(nc4ccccc24)CCCC3)cc1OC` the entry was “inactive”; with `COc1ccc(CCNc2cc(C)nc3ccccc23)cc1OC`, “inactive”. For the compound `Cc1cccc2c(N(C)CCc3ccc(O)c(O)c3)ccnc12`, the IC50 (commonly the concentration at which inhibition is half-maximal) is 55.1 µM.

With `COc1ccc(CCNC(=O)c2cc(C)ccc2N)cc1OC`, the inhibition result (at 100 µM (top of the series)) is “inactive”. On the same count and under the same terms, with `CCOc1ccc2nccc(N(C)CCc3ccc(OC)c(OC)c3)c2c1` the entry was “inactive”; with `Clc1c2c(nc3ccccc13)CCCC2`, “inactive”.

As for `CCN(CC)Cc1cc(Nc2ccnc3cc(Cl)ccc23)ccc1O`, the inhibition result (at 50 µM (top of the series)) was “inactive”. With `Cc1cc(N(C)CCc2ccc(O)c(O)c2)c2ccccc2n1`, the IC50 was 47.4 µM. On the same count and under the same terms, with `Oc1ccc(CCCNc2c3c(nc4ccccc24)CCCC3)cc1O` the figure was 56 µM. Turning to `COc1cc(Br)c(CCNc2c3ccccc3nc3ccccc23)cc1OC`, the inhibition entry (at 100 µM (top of the series)) is “inactive”. Consider `Cc1cccc2c(NCCc3ccc(O)c(O)c3)ccnc12`, for which the IC50 is 65.3 µM. On the same count and under the same terms, under `CN(CCc1ccc(O)c(O)c1)c1ccnc2cc(Cl)ccc12` stands 44 µM.

`COc1ccc(CCNc2ccnc3cc(Cl)ccc23)cc1OC`: the inhibition result (at 100 µM (top of the series)) was “inactive”. On the same count and under the same terms, with `COc1ccc(CCNc2c3c(nc4ccc(C)cc24)CCCC3)cc1OC` the entry was “inactive”.

In the case of `Oc1ccc(C2CCCN(c3ccnc4ccccc34)C2)cc1O` (centres undefined), the IC50 was 53.2 µM. Take `COc1cc(Br)c(CCNc2ccnc3ccccc23)cc1OC`: the inhibition entry (at 100 µM (top of the series)) was “inactive”. As to `Oc1ccc(CCNc2ccnc3cc(Cl)ccc23)cc1O`, the IC50 was 73.4 µM. For the compound `COc1ccc(CCNc2ncnc3ccccc23)cc1OC`, for the setting “at 100 µM (top of the series)”, the inhibition entry was “inactive”. Same read-out and setting: under `COc1ccc(CCN(C)c2c3ccccc3nc3ccccc23)cc1OC` stands “inactive”. The same measure, in the same setting: with `CCN(CCc1ccc(OC)c(OC)c1)c1c2ccccc2nc2ccccc12` the entry was “inactive”; with `Nc1c2ccccc2nc2ccccc12`, “inactive”. With `CC(C)(CNc1ccnc2ccccc12)c1ccc(O)c(O)c1`, the IC50 was 101 µM.

Regarding `CN(CCc1ccc(O)c(O)c1)c1ccnc2c(F)cccc12`, the IC50 is 34.6 µM. With `COc1ccc(C2CCN(c3ccnc4ccccc34)C2)cc1OC` (centres undefined), the inhibition entry (at 100 µM (top of the series)) was “inactive”. As to `COc1ccc(CCN(C)c2ccnc3cc(Cl)ccc23)cc1OC`, the inhibition entry (at 100 µM (top of the series)) was “inactive”. In the case of `COc1ccc(CCCN(C)c2c3ccccc3nc3ccccc23)cc1OC`, the inhibition entry (at 100 µM (top of the series)) was “inactive”. The same measure, in the same setting: with `COc1ccc(CCN(C)c2cc(C)nc3ccccc23)cc1OC` the entry was “inactive”. On the same count and under the same terms, under `CN(CCCc1ccc(O)c(O)c1)c1c2ccccc2nc2ccccc12` stands “inactive”; under `COc1ccc(CCN(C)c2ccnc3c(F)cccc23)cc1OC`, “inactive”. On to `Oc1ccc(C2CCN(c3ccnc4ccccc34)CC2)cc1O`, for which the IC50 is 38.4 µM. Take `COc1cc(Br)c(CCNc2c3c(nc4ccccc24)CCCC3)cc1OC`: the inhibition entry (at 100 µM (top of the series)) was “inactive”. The same measure, in the same setting: under `COc1ccc(CCN(C)c2ncnc3ccccc23)cc1OC` stands “inactive”. The same measure, in the same setting: under `COc1ccc(CCN(C)c2ccnc3c(C)cccc23)cc1OC` stands “inactive”. In the case of `CC(Cc1ccc(O)c(O)c1)Nc1ccnc2ccccc12` (centres undefined), the 50% inhibitory concentration (IC50) was 76.5 µM. On the same count and under the same terms, under `Oc1ccc(C2CCN(c3ccnc4ccccc34)C2)cc1O` (centres undefined) stands 30.3 µM. In the case of `CN(CCc1ccc(O)c(O)c1)c1c2ccccc2nc2ccccc12`, under “at 100 µM (top of the series)”, the inhibition entry is “inactive”. Turning to `CN(CCc1ccc(O)c(O)c1)c1ncnc2ccccc12`, the IC50 was 30.4 µM. For the compound `COc1ccc(CCNc2ccnc3c(F)cccc23)cc1OC`, the inhibition entry (at 100 µM (top of the series)) is “inactive”. As to `CN(CCCc1ccc(O)c(O)c1)c1ccnc2ccccc12`, the IC50 is 57.6 µM.

With `CCOc1ccc2nccc(NCCc3ccc(OC)c(OC)c3)c2c1`, the inhibition result (at 100 µM (top of the series)) was “inactive”. Same read-out and setting: with `COc1ccc(CCNc2ccnc3c(C)cccc23)cc1OC` the entry was “inactive”. Take `Oc1ccc(CCNc2ccnc3c(F)cccc23)cc1O`: the IC50 is 35.7 µM. Same read-out and setting: under `Oc1cccc(CCNc2ccnc3ccccc23)c1O` stands 35.3 µM.
